# Tb MetRS inh: Trypanosoma brucei MetRS inhibition; purified T. brucei MetRS, ATP depletion, Kinase-Glo luminescence; inhibition, % at 11.9 µM; 0.4% of 360,000 active; AID 624268;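 active = inhibition above a per-plate cutoff of the control wells' mean inhibition plus 3 SD, cut at about 5.5% in these data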;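 note: 0% = DMSO wells median and 100% = median of wells with control inhibitor compound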
#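 Material: T. brucei methionyl-tRNA synthetase, purified; reagent: substrates ATP, L-methionine and bulk Escherichia coli tRNA; dosing: 11.9 µM single point; timing: 15 min plus 2 h at 25 °C; detection: luminescence of leftover ATP; evaluation: % inhibition; control set: DMSO-only wells as low control; replicates: singlicate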
# WT yeast gro inh: growth inhibition of WT yeast, mitochondrial fusion screen; 2.1% of 190,000 active; mitochondrial fusion phenotypic screen, WT strain; inhibition, % at 10 µM; in the data active = inhibition above about 58%; tested in S. cerevisiae
# CHOP inh: blocks CHOP induction under ER stress. inhibition, % at 10 µM. CHO-K1 CHOP-promoter luciferase, tunicamycin-induced, 15-18 h. 3.8% of 220,000 active;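 active = compounds that reduced the stress-induced luciferase reporter signal by more than about 70% of percent inhibition, limit read from the data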;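 note: 0% = tunicamycin plus vehicle and 100% = wells without tunicamycin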
# GRIN3A LBD mod: modulators (binders) of human NR3A ligand-binding domain | AID 1259313 | NR3A LBD differential scanning fluorimetry, Tm shift; 0% = protein alone, 100% = glycine-bound protein | Tm shift relative to glycine control, % at 25 µM | 2.5% of 340,000 active;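 active = melting temperature shift of at least 10% of the positive control shift, at one fixed dose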
# MPTP block: inhibitors of mitochondrial permeability transition pore; isolated mouse mitochondria, Ca2+ swelling absorbance, 30 min; inhibition, % at 10 µM; 1.4% of 360,000 active; AID 602449;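 active = inhibition of 50% or more, scaled per plate between neutral and stimulator controls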;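 note: 0% = DMSO wells given calcium and 100% = 1 mM EGTA wells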
# EBV gp42 block: inhibitors of Epstein-Barr virus glycoprotein 42 | AID 1085 | inhibition, % (tested at 21.74 µM) | Q1HVG2 | 0.42% of 220,000 active | Fluorescence polarization binding assay, mP read-out; in the data active = inhibition above about 50%
# Target sequence (Q1HVG2 whole entry, looked up): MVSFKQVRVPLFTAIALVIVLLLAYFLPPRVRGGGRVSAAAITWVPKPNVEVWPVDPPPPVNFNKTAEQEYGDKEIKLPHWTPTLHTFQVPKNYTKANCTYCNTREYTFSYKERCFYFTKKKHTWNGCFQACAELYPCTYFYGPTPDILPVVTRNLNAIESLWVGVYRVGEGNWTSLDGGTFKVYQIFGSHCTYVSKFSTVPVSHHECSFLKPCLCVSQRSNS
# Active calls of the source: *; / = no result given. A selection: hits, their analogues and other compounds. The true share with any hit is near 6.4%.
SMILES,Tb MetRS inh,WT yeast gro inh,CHOP inh,GRIN3A LBD mod,MPTP block,EBV gp42 block
CN1N=C(c2ccc(F)c(F)c2)CSC1=NCc1ccccc1,0,69*,15,0,-1,-3
CCc1nnc(NC(=O)C2Cc3ccccc3CN2S(=O)(=O)c2cccs2)s1 (configuration not stated),-1,20,7,4,1,-1
Cc1ccc(S(=O)(=O)c2c(C)nn(C(C)(C)C)c2OC(=O)CC(C)C)cc1,0,70*,80*,0,1,8
CCNCc1nc2cc(OC)c(OC)cc2c(=O)[nH]1,-2,-7,13,3,0,-6
O=[N+]([O-])c1cc(S(=O)(=O)Nc2ccccc2)ccc1N1CCN(c2ccccc2)CC1,-2,33,54,20*,1,-15
COC(=O)c1ccccc1NC(=O)CN1CCC(n2nnc3cc(C(F)(F)F)ccc32)CC1,-1,10,37,-2,-2,-6
COc1cc2c(cc1OC)CN(c1ccc(C(F)(F)F)cn1)CC2,0,/,/,2,1,/
Oc1ccc(Cl)cc1/C=C/c1ccc2cccc(O)c2n1,0,71*,94*,30*,14,6
O=C1OC(c2ccccc2)=N/C1=C\C=C\c1ccccc1[N+](=O)[O-],0,-10,71*,-8,-1,-6
COc1cc(NC(=S)N2CCN(c3ccccn3)CC2)c(OC)cc1Cl,-1,14,17,0,2,16
CCC(=O)c1ccc(OCc2ccc(C(=O)OC)cc2)c(OC)c1,0,9,-24,0,-1,15
CCOC(=O)c1ccc(N2C(=O)CC(N3CCC(Nc4ccc(F)cc4)CC3)C2=O)cc1 (configuration not stated),-1,1,84*,2,-2,-11
COc1ccc(/C=N/NC(=O)c2ccc3ccccc3c2)cc1OS(=O)(=O)c1ccc(NC(C)=O)cc1,-1,0,-14,28*,1,3
CCOc1ccc(NC(=O)CSc2nc(C3CC3)nc3ccccc23)cc1,-2,7,96*,-2,-3,-16
O=C(CN1C(=O)CCC1=O)c1ccc(-c2ccccc2)cc1,0,-29,14,-1,-2,4
CCc1nc2c(OCc3ccc(Cl)cc3)cccn2c1N(C)C(=O)c1cccs1,0,/,/,/,1,/
Cc1nc(N2CCCCC2C)c2c(C)c(C(=O)Nc3ccccc3C(F)(F)F)sc2n1 (configuration not stated),0,75*,-26,-2,0,1
O=[N+]([O-])c1ccc(N/N=C\c2cccn2-c2ccccc2)nc1,-1,61*,41,-1,6,-28
O=C(Nc1cccc(F)c1)c1ccc(-c2ccccc2Cl)o1,0,77*,-7,3,17,-14
CCC(CC)C(=O)NCCN1CCN(C(=O)C(CC)CC)CC1,-1,10,13,0,1,-8
CSc1ccccc1OCc1cc(C(=O)N(C)Cc2nonc2C)no1,0,/,/,13*,1,/
O=C(Nc1nnc(C2=COCCO2)o1)c1ccc(F)cc1,0,/,/,-1,-2,/
O=C(Oc1cc2oc(=O)c3c(c2cc1Cl)CCCC3)c1cccs1,0,70*,8,0,4,-12
COc1ccc(-c2cc(-c3ccccc3)c(C#N)c(SCC(=O)O)n2)cc1,0,/,/,1,0,/
O=C(CSc1nc2ncc(Cl)cc2[nH]1)NCCc1ccc(F)cc1,2,3,10,-1,11,-8
SMILES,Tb MetRS inh,WT yeast gro inh,CHOP inh,GRIN3A LBD mod,MPTP block,EBV gp42 block
Cc1ccccc1NS(=O)(=O)c1ccc(C(=O)N2CCC2)cc1,0,/,/,-1,-2,/
CN(C)C(/C=C/Nc1ccc([N+](=O)[O-])cc1)=C(C#N)C#N,0,-29,2,18*,0,-2
O=C(NC(=S)N(Cc1ccccc1)Cc1ccccc1)C1CCCCC1,0,3,-2,-5,0,-10
O=C(O)CN1C(=O)/C(=C2\SC(=S)N(C(Cc3ccccc3)C(=O)O)C2=O)c2ccccc21 (configuration not stated),-1,/,/,1,0,/
c1ccc(CSc2ncn(-c3ccccc3)n2)cc1,-1,54,38,-1,4,-18
O=C(N/N=C/c1c[nH]c2ccc(Br)cc12)c1ccn(Cc2ccc(Cl)cc2)n1,-1,7,27,18*,-2,1
NC(=NCCc1c[nH]c2ccccc12)NC(=O)c1ccc(F)cc1,0,/,6,38*,2,3
COC(=O)c1ccc(NC(=O)c2ccc(NS(=O)(=O)c3cccc4cccnc34)cc2)cc1,0,/,/,3,2,/
CCOC(=O)/C(=N/Nc1ccccc1)Sc1nnnn1-c1ccc(C)cc1,-2,-15,43,5,0,0
COCCNc1ccc(S(=O)(=O)N2CCCC2)cc1[N+](=O)[O-],-1,26,-3,-2,-1,1
O=C(/C=C/c1ccccc1Cl)NCCc1ccc(F)cc1,0,14,4,14*,3,-18
CN(Cc1ccccc1)C(=S)NC(=O)c1ccccc1,0,24,-1,1,0,-7
COc1ccccc1NC(=O)Nc1ccc(Cl)c(S(=O)(=O)Nc2ccccc2OC)c1,0,-1,56,11*,-3,-6
CCOc1ccccc1N1CCN(C(=O)c2ccc3[nH]c4c(c3c2)CCCC4)CC1,-1,58*,30,-7,-1,-35
COc1cccc2sc(Nc3nc(-c4cc5ccccc5oc4=O)cs3)nc12,0,-2,-4,20*,2,29
COc1ccc(S(=O)(=O)N2CCC(c3cc(-c4cccc5ccccc45)n[nH]3)CC2)cc1,0,21,84*,-2,7,-10
CCC(=O)Oc1ccc(C(=O)Nc2ccc3c(c2)C(=O)N(C2CCCCC2)C3=O)cc1,0,-6,71*,-4,4,-20
FC(F)(F)c1cc(-c2cccs2)nc2nc(N3CCOCC3)sc12,0,10,94*,0,-3,0
Cc1cc(C)nc(Nc2n[nH]c(-c3ccc(C(C)(C)C)cc3)n2)n1,0,4,77*,-6,-1,-13
CC(=O)c1ccc(OCc2cc(C(=O)N3CCC(Oc4ccccc4C)CC3)no2)cc1,1,/,/,-1,-1,/
c1ccc(-c2cn3nc(-c4ccccc4)cnc3n2)cc1,0,-9,67,-3,0,-33

# Screening data: PubChem BioAssay, several laboratories
